Experimental data: ChEMBL document CHEMBL1126582, “Symmetry-based inhibitors of HIV protease. Structure-activity studies of acylated 2,4-diamino-1,5-diphenyl-3-hydroxypentane and 2,5-diamino-1,6-diphenylhexane-3,4-diol” (J Med Chem, 1993); call rule not given here
Values after ≈ are worked out from the molar mass of the structure shown.

How the values were obtained:
[1] = Estimated solubility (buffer pH 7.4); type: ADME; conditions: read-out: S
Method in brief: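 Solubility was estimated in pH 7.4 phosphate buffer.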

[2] = t1/2 in rats after IV dose (5 mg/kg); type: ADME, organism-based; conditions: rat, in vivo
Method in brief: (§1)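 Rats in groups of eight: four dosed 5 mg/kg intravenously, four 10 mg/kg orally. Dosing solutions were 5 mg/mL in 20% ethanol/5% glucose in water with 2 molar equiv HCl (1 equiv HCl or 2 equiv methanesulfonic acid for some). Terminal t1/2 from the IV arm (n = 4). Cmax was the peak plasma level after oral dosing (n = 4). Bioavailability was AUCoral/2 × AUCiv over 0-6 h.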

[3] = % bioavailability in rat after oral dose (10 mg/kg) 0 - 6 h.; type: ADME, organism-based; conditions: in vivo; method in brief: as §1
[4] = tested on: Human immunodeficiency virus 1; test: In vitro for inhibition of cytopathic effect of HIV-1 3B in MT-4 lymphocytes.; type: functional, organism-based
Method in brief: (§2)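 MT-4 lymphocytes were infected with HIV-1 3B at an MOI of either 0.001 or 0.032 tissue culture infective dose per cell. EC50 is the concentration preventing 50% of viral cytopathic effect, from a single triplicate assay. No effect means no activity up to 100 μM or up to the cytotoxic concentration.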

[5] = Cmax in plasma after oral dose (10 mg/kg); type: ADME, organism-based; set-up: dose 10 mg/kg, route oral; method in brief: as §1
MT4 [6] = test: In vitro for cytotoxicity in MT-4 lymphocytes in the absence of HIV infection.; type: functional; conditions: Homo sapiens
Method in brief: (§3)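 Uninfected MT-4 lymphocytes were cultured with compound. CC50 is the concentration at which 50% of cells remain viable.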

[7] = molecular target: Human immunodeficiency virus type 1 protease (Human immunodeficiency virus 1, UniProt Q72874); test: Inhibition of purified recombinant HIV-1 protease in a fluorogenic assay
Method in brief: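 Purified recombinant HIV-1 protease, with cleavage of the fluorogenic substrate DABCYL-[…]-Pro-Ile-Val-Gln-EDANS as read-out. Value is the inhibitor concentration giving 50% inhibition of protease activity.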

[8] = Cmax in rat plasma after oral dose (10 mg/kg); type: ADME, organism-based; set-up: dose 10 mg/kg, route oral; method in brief: as §1
[9] = In vitro for cytotoxicity in MT-4 lymphocytes in the absence of HIV infection; type: cell-based, MT4; conditions: human; method in brief: as §3
[10] = tested on: Human immunodeficiency virus 1; test: Compound was tested in vitro for inhibition of cytopathic effect of HIV-1 3B in MT-4 lymphocytes; type: functional, organism-based; method in brief: as §2
MT4 [11] = test: Compound was tested in vitro for inhibition of cytopathic effect of HIV-1 3B in MT-4 lymphocytes; No effect; type: functional, cell-based, Homo sapiens; method in brief: as §2

CC(C)[C@H](NC(=O)N(C)Cc1ccccn1)C(=O)N[C@@H](Cc1ccccc1)C(O)[C@H](Cc1ccccc1)NC(=O)[C@H](NC(=O)N(C)Cc1ccccn1)C(C)C (some centres undefined)
solubility [1]: 167 µg/mL (≈ 218 µM)
half-life [2]: 27 min
bioavailability [3]: 11%
EC50 [4]: 25 µM
Cmax [5]: 1500 nM
CC50 (MT4 [6]): > 100 µM
IC50 [7]: 43 nM

CC(C)[C@H](NC(=O)OCc1ccncc1)C(=O)N[C@@H](Cc1ccccc1)C(O)[C@H](Cc1ccccc1)NC(=O)[C@H](NC(=O)OCc1ccncc1)C(C)C (some centres undefined)
solubility [1]: 7.8 µg/mL (≈ 10.6 µM)
half-life [2]: 34.2 min
bioavailability [3]: 0.9%
Cmax [8]: 200 nM
CC50 [9]: > 100 µM
EC50 [10]: 10 µM
IC50 [7]: 26 nM

CC(C)[C@H](NS(=O)(=O)N(C)Cc1ccccn1)C(=O)N[C@@H](Cc1ccccc1)C(O)[C@H](Cc1ccccc1)NC(=O)[C@H](NS(=O)(=O)N(C)Cc1ccccn1)C(C)C (some centres undefined)
solubility [1]: 11 µg/mL (≈ 13.1 µM)
half-life [2]: 84 min
bioavailability [3]: 21%
EC50 (MT4 [11]): Not Active
Cmax [8]: 2100 nM
CC50 [9]: 32 µM
IC50 [7]: 1300 nM

CC(C)[C@H](NS(=O)(=O)N(C)Cc1ccccn1)C(=O)N[C@@H](Cc1ccccc1)[C@H](O)[C@H](O)[C@H](Cc1ccccc1)NC(=O)[C@H](NS(=O)(=O)N(C)Cc1ccccn1)C(C)C
solubility [1]: 40 µg/mL (≈ 46.1 µM)
half-life [2]: 90 min
bioavailability [3]: 11%
EC50 [4]: 43 µM
Cmax [8]: 1160 nM
CC50 [9]: 65 µM
IC50 [7]: 38 nM

CC(C)[C@H](NS(=O)(=O)N(C)Cc1ccccn1)C(=O)N[C@@H](Cc1ccccc1)[C@@H](O)[C@@H](O)[C@H](Cc1ccccc1)NC(=O)[C@H](NS(=O)(=O)N(C)Cc1ccccn1)C(C)C
solubility [1]: 23 µg/mL (≈ 26.5 µM)
EC50 (MT4 [11]): Not Active
CC50 [9]: 52 µM
IC50 [7]: 240 nM

CC(C)[C@H](NC(=O)N(C)Cc1cccnc1)C(=O)N[C@@H](Cc1ccccc1)[C@H](O)[C@H](O)[C@H](Cc1ccccc1)NC(=O)[C@H](NC(=O)N(C)Cc1cccnc1)C(C)C
solubility [1]: 91 µg/mL (≈ 114 µM)
half-life [2]: 78 min
bioavailability [3]: 17%
EC50 [4]: 1.4 µM
Cmax [5]: 520 nM
CC50 (MT4 [6]): > 100 µM
IC50 [7]: < 1 nM

CC(C)[C@H](NS(=O)(=O)N(C)Cc1ccccn1)C(=O)N[C@@H](Cc1ccccc1)[C@@H](O)[C@H](O)[C@H](Cc1ccccc1)NC(=O)[C@H](NS(=O)(=O)N(C)Cc1ccccn1)C(C)C
solubility [1]: 30 µg/mL (≈ 34.6 µM)
EC50 (MT4 [11]): Not Active
CC50 [9]: 56 µM
IC50 [7]: 71 nM

CC(C)[C@H](NC(=O)OCc1ccccn1)C(=O)N[C@@H](Cc1ccccc1)C(O)[C@H](Cc1ccccc1)NC(=O)[C@H](NC(=O)OCc1ccccn1)C(C)C (some centres undefined)
solubility [1]: 51 µg/mL (≈ 69 µM)
half-life [2]: 114 min
bioavailability [3]: 19%
EC50 [4]: 4.5 µM
Cmax [5]: 1600 nM
CC50 (MT4 [6]): 57 µM
IC50 [7]: 4.8 nM

CC(C)[C@H](NC(=O)OCc1cccnc1)C(=O)N[C@@H](Cc1ccccc1)C(O)[C@H](Cc1ccccc1)NC(=O)[C@H](NC(=O)OCc1cccnc1)C(C)C (some centres undefined)
solubility [1]: 18 µg/mL (≈ 24.4 µM)
half-life [2]: 18.6 min
bioavailability [3]: 2.1%
EC50 [4]: 6.3 µM
Cmax [5]: 220 nM
CC50 (MT4 [6]): 62 µM
IC50 [7]: 6.8 nM

CC(C)[C@H](NC(=O)N1CCN(C)CC1)C(=O)N[C@@H](Cc1ccccc1)[C@@H](O)[C@H](Cc1ccccc1)NC(=O)[C@H](NC(=O)OCc1ccccc1)C(C)C
solubility [1]: 141 µg/mL (≈ 193 µM)
half-life [2]: 66 min
bioavailability [3]: 13%
EC50 (MT4 [11]): Not Active
Cmax [8]: 250 nM
CC50 [9]: 55 µM
IC50 [7]: 28 nM
